Insulin prom up – insulin promoter activators in MIN6 cells, imaging, high-content screening, mouse beta cells | MIN6 insulin promoter-GFP reporter; stronger effect = higher value | z-score at 5 µM | actives 0.3% (n = 190,000);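 active means z-score above 3 at 5 µM with at least 500 cells counted in the well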
TNAP inh hi DEA – human TNAP enzyme inhibitors, primary screen, biochemical, luminescent, high phosphate acceptor level, uHTS | Alkaline phosphatase, tissue-nonspecific isozyme (Homo sapiens), P05186 | purified TNAP, CDP-star luminescence, 1 M DEA | inhibition, % at 20 µM | actives 0.03% (n = 200,000);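 active means over 50% inhibition of tissue-nonspecific alkaline phosphatase at 20 µM in the single-dose screen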;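 further: plate controls were DMSO wells for no effect and EDTA-quenched wells as full inhibition for full effect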
TNAP act hi DEA – TNAP activators at high phosphate acceptor level, primary screen, biochemical, luminescence, uHTS; Alkaline phosphatase, tissue-nonspecific isozyme (Homo sapiens), P05186; purified TNAP, CDP-star luminescence, 1 M DEA, 30 min; stronger effect = higher value; 0 = EDTA background, 1 = DMSO-only activity; AID 1136, 2008; activation factor at 20 µM; 200,000 tested, under 10 active;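 active means activation factor at least 2 at 20 µM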
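Measured by: Luminescent substrate turnover signal | Test system: Human TNAP | Input: TNAP 1/800 final | Dosing: 20 µM single point | Schedule: 30 min, room temperature | Controls: EDTA wells as negative control, DMSO wells as positive control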
TNAP inh noacc – human TNAP enzyme inhibitors, primary screen, biochemical, luminescent, no phosphate acceptor, uHTS; Alkaline phosphatase, tissue-nonspecific isozyme (Homo sapiens), P05186; purified TNAP, CDP-star luminescence, 30 min; inhibition, % at 20 µM; actives 0.26% (n = 200,000); AID 1012, 2008;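 active means tissue-nonspecific alkaline phosphatase inhibition above about 50% at 20 µM in the single-dose screen, limit read from the data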;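 further: 0% = DMSO negative control and 100% = EDTA positive control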
Autophagy HCS – autophagy modulators in MEF cells, primary screen, imaging, high-content, MEF GFP-LC3; calls only at 10 µM (by protocol); AID 463193, 2010; actives 0.98% (n = 190,000); MEF GFP-LC3 puncta imaging; test concentration mostly 10 µM;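 active means percentage of spot-positive cells more than 3 SD above its plate mean, without a fluorescence outlier flag or 80% toxicity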;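 further: spot-positive cell cutoff set from DMSO-treated cells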
NCF1 inh – p47phox/p22phox peptide binding inhibitors, primary screen, biochemical, uHTS, NADPH oxidase regulatory subunit. inhibition, % at 24.7 µM. Neutrophil cytosol factor 1 (Homo sapiens), P14598. fluorescence polarization, 2 h. AID 1274, 2008. actives 0.53% (n = 220,000);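 active means inhibition above about 30%, limit read from the data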;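 further: 0% = p47phox with labelled peptide and 100% = labelled peptide alone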
Target sequence (P14598 whole entry, looked up): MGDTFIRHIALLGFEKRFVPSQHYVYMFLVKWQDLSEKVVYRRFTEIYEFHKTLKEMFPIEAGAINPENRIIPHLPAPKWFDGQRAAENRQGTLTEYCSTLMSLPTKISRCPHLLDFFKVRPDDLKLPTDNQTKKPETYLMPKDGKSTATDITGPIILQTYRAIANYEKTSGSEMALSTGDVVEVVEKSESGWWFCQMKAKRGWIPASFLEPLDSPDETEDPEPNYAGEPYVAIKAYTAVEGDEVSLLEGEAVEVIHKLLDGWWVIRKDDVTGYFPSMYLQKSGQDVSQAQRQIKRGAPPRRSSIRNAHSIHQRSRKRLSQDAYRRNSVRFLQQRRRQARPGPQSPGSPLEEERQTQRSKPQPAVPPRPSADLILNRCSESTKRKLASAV
* marks the source's active call; other numbers are inactive results; i = inactive; x = no result given; + = active, no number. Only some compounds are listed: those with a hit (about 1.8% of all), similar ones and a draw of the others.

SMILES	Insulin prom up	TNAP inh hi DEA	TNAP act hi DEA	TNAP inh noacc	Autophagy HCS	NCF1 inh
CCN1C(=O)/C(=C/C=C2\C=CN(CC)c3ccccc32)SC1=S	-0.56	33	0.7	33	i	-13
Cc1c(N=C2N=C(NC(=O)c3cccs3)c3ccccc32)c(=O)n(-c2ccccc2)n1C	x	21	0.8	30	+	-44
COc1cc(/C=C(\NC(=O)c2ccccc2)C(=O)NCCO)c([N+](=O)[O-])cc1OC	-0.12	1	1	-5	i	-4
O=C(CCl)c1ccc2[nH]c(=O)oc2c1	-0.09	x	x	x	x	4
CCOC(=O)N1CCN(C(=O)CSc2ccc(-c3ccc(OC)cc3)nn2)CC1	-0.25	0	1	-7	i	-2
COC(=O)c1cccc(NC(=O)CCNC(=O)c2ccc([N+](=O)[O-])cc2)c1	0.87	-6	1.1	-10	i	0
CCN1CCCC1CNC(=O)c1cc2c(-c3cccc(OC)c3)nn(C)c2s1 (stereo unspecified)	-0.87	-4	1	-13	i	x
CCOC(=O)c1cnc2c(ccc3ccccc32)c1NCCO	-0.39	-3	1	-7	i	-15
COc1ccc(Cn2c(SCc3cc(C)ccc3C)nc3cc(OC)c(OC)cc3c2=N)cc1	-0.8	-3	1	-4	+	66*
CC(C)(C)C1CCC2(CC1)CC(=O)c1ccccc1O2 (stereo unspecified)	-0.04	x	x	x	x	-8
COC(=O)CCC(=O)NC(=S)Nc1ccccc1F	0.18	-3	1	-14	i	-6
c1ccc(-c2nc3ccccc3c3nncn23)cc1	x	2	1	-6	i	35*
CCOC(=O)c1ccc(NC(=O)Nc2ccc3c4c(cccc24)C(=O)N3CC)cc1	-0.27	-5	1	-9	+	3
Cc1cc(-c2nnc(CCC(=O)N3CCN(Cc4cccnc4)CC3)o2)c(C)o1	0.03	-9	1.1	-11	i	133*
CCOC(=O)c1c(-c2ccccc2)csc1NC(=O)/C(C#N)=C/c1ccc(O)c(OC)c1	1.3	37	0.6	23	+	-51
Cc1ccc(NS(=O)(=O)c2cc([N+](=O)[O-])ccc2NNC(=S)Nc2cccc(Cl)c2)c(C)c1	1.5	58*	0.4	40	i	-48
N#C/C(=C\c1cn(-c2ccccc2)nc1-c1cccnc1)c1nnc2n1CCCCC2	-0.89	-4	1	-8	i	-9
CCOC(=O)/C(C#N)=C/C=C1\C=Cc2ccccc2N1CC	x	47	0.5	26	i	124*
CCOc1ccc(Nc2nc(N)nc(CSC(=S)N3CCOCC3)n2)cc1	-0.25	x	x	x	x	125*
CN(c1cccc(NC(=O)CN(c2cccc(Cl)c2)S(=O)(=O)c2ccc(Cl)cc2)c1)S(C)(=O)=O	0.04	-3	1	-19	i	-12
COc1nc(OC)nc(N2CCC(C(=O)NCc3cccs3)CC2)n1	3.5*	-3	1	-8	i	-6
O=C(/C=C/Nc1ccc(F)cc1)c1ccc(Br)cc1	0.56	-3	1	-9	i	-13
CC(C)(C)NC(=O)C(=O)NNC(=O)COc1ccc(Br)cc1	x	1	1	-84	i	2
CCCC(=O)n1nc(-c2cccnc2)nc1NCc1cccs1	0.21	0	1	48	i	-4
Nc1nc(N2CCCCC2)c(C=O)c(N2CCCCC2)n1	-0.74	-5	1	-4	+	-4
NS(=O)(=O)c1cnccc1Nc1ccc(Cl)c(Cl)c1	0.05	39	0.6	15	i	-5
CCn1c2ccccc2c2nnc(SCc3cc(=O)n4ccsc4n3)nc21	x	-5	1.1	-2	x	x
COc1ccc(N/N=C(\C=N\O)C(=O)c2ccc(OC)cc2)cc1	-0.68	6	0.9	-8	+	-3
Cc1cc(NC(=O)COC(=O)c2cccc(O)c2)no1	x	-1	1	52*	i	-4
